CAL PDZ FP-1 = inhibitors of human CAL PDZ peptide binding. hit rate 0.02% among 330,000. inhibition, % at 20 µM. purified CAL PDZ, TMR-peptide fluorescence polarization, 1 h. Q9HD26;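 active = highest replicate inhibition of at least 40%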
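System: purified tagged CAL PDZ domain construct (CerCALP). Schedule: 1 h incubation at room temperature before polarization reading. Medium: 25 mM sodium phosphate pH 7.4, 150 mM NaCl, TCEP, IgG, Thesit. Read-out: percent inhibition from loss of millipolarization. Measured by: FP readout, S and P plane fluorescence. Probe or stimulus: fluorescent TMR peptide probe.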
CAL PDZ FP-2 = inhibitors of human CAL PDZ peptide binding; Q9HD26; purified CAL PDZ, TMR-peptide fluorescence polarization, 1 h; inhibition, % at 24.9 µM; hit rate 0.92% among 300,000;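 active = mean inhibition of at least 30% with at least half of replicates also reaching 30%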
Dyrk1A ADPGlo = blocks rat Dyrk1A kinase activity; Q63470; AID 504441; hit rate 0.43% among 310,000; inhibition, % at 12.5 µM; ADP-Glo luminescence, NFATc1 peptide; in the data active = inhibition above about 50%
ALR H2O2 inh = inhibitors of human sulfhydryl oxidase ALR; P55789; purified ALR, DTT oxidation, H2O2 HRP-luminol luminescence; inhibition, % (concentration not given with the values); hit rate 3.8% among 290,000; AID 485317;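 active = mean replicate inhibition above about 79%, with every replicate also reaching it, limit read from the data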
Target sequence (P55789 whole entry, looked up): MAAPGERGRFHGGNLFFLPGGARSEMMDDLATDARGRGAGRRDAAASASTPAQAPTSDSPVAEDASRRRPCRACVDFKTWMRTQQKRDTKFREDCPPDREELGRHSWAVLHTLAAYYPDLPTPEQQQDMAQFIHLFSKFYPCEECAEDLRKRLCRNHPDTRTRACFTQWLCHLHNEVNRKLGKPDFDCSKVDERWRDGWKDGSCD
Rtt109 HAT inh = blocks Candida albicans Rtt109/Vps75 acetyltransferase activity; Q5AAJ8; purified Rtt109/Vps75, ThioGlo CoA-SH fluorescence, 4 h; inhibition, % at 34.9 µM; hit rate 0.16% among 330,000;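 active = inhibition of at least 50% in every replicate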
ADP-Glo artifact = counter-screen for Dyrk1A inhibitors: ADP-Glo luciferase artifacts. 1,300 tested, under 10 active. AC50, µM (titrated, usually from 12 µM). shares compounds with Dyrk1A ADPGlo. ADP-Glo luciferase artifact assay, no Dyrk1A, luminescence;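 active = fitted half-maximal dose AC50 no more than ten times the top valid tested dose, with luminescence dropping as dose rises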
Of the large screens only hits and unclear results are named; the others gave an inactive call (follow-up assays come after a bar, where shown). Sampled rows, rich in hits. Any-hit rate of the full collection: about 4.3%.

Cc1cc(C(=O)Nc2ccc3nc(C)sc3c2)c2ccccc2n1	none
Cc1ccc(C(=O)N2CCCC(Nc3ccc(C)c(C)c3)C2)c(=O)[nH]1 (stereo not drawn)	none
O=C(N=C1SC2CS(=O)(=O)CC2N1CCc1ccccc1)C1CC1 (stereo not drawn)	none (no result: Dyrk1A ADPGlo)
O=C(/C=C/c1ccccc1)Nc1nc(-c2ccncc2)cs1	Dyrk1A ADPGlo 72 | ADP-Glo artifact inactive
O=C(CSCC(=O)OCC(=O)c1ccc(Br)cc1)Nc1ccc(Br)cc1	none
CC(C)c1nnc(NC(=O)Cn2nc(-c3ccc4c(c3)OCCO4)ccc2=O)s1	Dyrk1A ADPGlo 58 (no result: CAL PDZ FP-2) | ADP-Glo artifact inactive
O=C(Nc1nc(-c2ccc3c(c2)OCCO3)cs1)c1ccco1	Dyrk1A ADPGlo 73 | ADP-Glo artifact inactive
Cc1ccc(NC(=S)N2CCN(S(=O)(=O)c3c(F)cccc3F)CC2)cc1C	none (no result: CAL PDZ FP-2)
Fc1ccc(C2Nc3cccc4cccc(c34)N2)cc1	Dyrk1A ADPGlo 52 | ADP-Glo artifact inactive
Cn1c(N)c(C(=O)Nc2ccc(-c3ccccc3)cc2)sc1=S	ALR H2O2 inh inconclusive (no result: CAL PDZ FP-2)
COc1ccc2cc(C(=O)N/N=C/c3cc(OC)c(OC)c(OC)c3)[nH]c2c1	Dyrk1A ADPGlo 54 | ADP-Glo artifact inactive
CCOc1cc(Cl)c(S(=O)(=O)NCCCN2CCOCC2)cc1Cl	none (no result: CAL PDZ FP-2, ALR H2O2 inh)
C=CCN1C(=O)/C(=C/c2ccccc2)S/C1=N/c1nccs1	Dyrk1A ADPGlo 58 | ADP-Glo artifact inactive
Cc1ccc(S(=O)(=O)N2[C@@H](c3ccc(C(C)(C)C)cc3)C(C(=O)O)=CC[C@H]2c2ccc(Cl)cc2)cc1	none (no result: ALR H2O2 inh)
O=C1CCCC2=C1Sc1ccc(Cl)cc1N2	Dyrk1A ADPGlo 54 (no result: ALR H2O2 inh) | ADP-Glo artifact inactive
O=C(Nc1nc(-c2ccncc2)cs1)c1ccco1	Dyrk1A ADPGlo 76 | ADP-Glo artifact inactive
Cn1nc(-c2ccccn2)nc2c(=O)n(C)c(=O)nc1-2	Dyrk1A ADPGlo 81 | ADP-Glo artifact inactive
C=C(C)CN(CC)C(=O)CC1C(=O)NCCN1C (stereo not drawn)	none
O=C(Cc1c(F)cccc1Cl)Nc1nc2ccccc2s1	Dyrk1A ADPGlo 51 | ADP-Glo artifact inactive
COc1ccccc1C(=O)Nc1ccc(N2CCN(Cc3ccccc3)CC2)cc1	none (no result: CAL PDZ FP-1)
O=C(COC(=O)c1cccs1)c1ccc2ccccc2c1	Dyrk1A ADPGlo 51 (no result: ALR H2O2 inh) | ADP-Glo artifact inactive
CCOc1cc(/C=N/NC(=O)C(=O)NC2CC2)cc(Br)c1O	none
Fc1cccc(/C=N/Nc2ncnc3nc[nH]c23)c1	Dyrk1A ADPGlo 73 (no result: CAL PDZ FP-2) | ADP-Glo artifact inactive
CC(C)(C)C1=Nn2c(nnc2-c2ccccc2F)SC1	Dyrk1A ADPGlo 52 (no result: CAL PDZ FP-2) | ADP-Glo artifact inactive
CCCCCCCCN1[C@@H](CC(=O)OC)c2cc(C(F)(F)F)ccc2S1(=O)=O	Dyrk1A ADPGlo 50 | ADP-Glo artifact inactive
O=C(O)c1ccc2c(c1)S(=O)(=O)c1cc(Cl)ccc1C2=O	Dyrk1A ADPGlo 66 | ADP-Glo artifact inactive
Cc1sc(NC(=O)CSc2nc(N)cc(N)n2)c(C#N)c1C	none
CCN(CC)C(=S)Oc1ccc(Cl)cc1Cl	none (no result: Dyrk1A ADPGlo)
OCCC1CN(Cc2ccc3nsnc3c2)CCN1CCc1ccccc1 (stereo not drawn)	none
COc1ccc(/C=N/NC(=O)c2ccoc2C)cc1OC	none (no result: ALR H2O2 inh)
COc1cc(O)c2c(=O)c3c(O)ccc(O)c3oc2c1	Dyrk1A ADPGlo 68 (no result: ALR H2O2 inh) | ADP-Glo artifact inactive
O=C(OCC#CCSc1nnc(-c2cccc3ccccc23)o1)c1cccc2[nH]ccc12	none
O=C(Nc1cccc(-c2nn[nH]n2)c1)c1ccc(Cl)s1	Dyrk1A ADPGlo 76 | ADP-Glo artifact inactive
Oc1c(Cl)cc(Cl)cc1C=Nc1ccc2c(c1)OCCO2	none
COc1ccc(NC(=O)N(C)C[C@H]2Oc3c(NS(=O)(=O)c4cccs4)cccc3C(=O)N([C@@H](C)CO)C[C@@H]2C)cc1	Dyrk1A ADPGlo 55 | ADP-Glo artifact inactive
O=C(Nc1cccc(-c2nn[nH]n2)c1)c1ccc(Br)s1	Dyrk1A ADPGlo 92 | ADP-Glo artifact inactive
O=C(NCc1ccc2c(c1)OCO2)c1cc(=O)[nH]c2ccccc12	none
O=C(N1CCN(Cc2ccc3c(c2)OCO3)CC1)C(Cl)(Cl)Cl	none (no result: ALR H2O2 inh)
COC(=O)c1c(-c2ccc(S(C)(=O)=O)cc2)sc2ccc(OC)cc12	Dyrk1A ADPGlo 51 | ADP-Glo artifact inactive

Compound activity deposited in PubChem BioAssay by Broad Institute.
